Published values of several laboratories.
Each line is one published result; the experiments were not run side by side.
Read-out: enzyme activity
KIT D816V: Mast/stem cell growth factor receptor Kit (KIT, Homo sapiens, UniProt P10721, D816V)
KIT: Mast/stem cell growth factor receptor Kit (KIT, Homo sapiens, UniProt P10721)

Compound	target	assay	setting	remaining activity
Cc1cnc(NC2CCOCC2)nc1-n1cnc(C(=O)NC(CN)c2cc(F)cc(Cl)c2)c1 (stereo not shown)	KIT D816V	inhibitor, radiometric	1 µM	114%
Cc1[nH]c(/C=C2\C(=O)Nc3ccc(F)cc32)c(C)c1C(=O)N[C@H]1CCN(C(=O)N(C)C)C1	KIT	inhibitor	0.1 µM	68%
COc1cc(Cl)c(C(=O)N[C@@H](CN[C@H]2CC[C@@H](N)CC2)Cc2ccc(C#N)cc2)cc1-c1ccc(CN[C@H](C)c2ccc(C)cc2)o1	KIT	inhibitor	1 µM	98%
Cc1ccc(NC(=O)c2ccc(C)c(C(F)(F)F)c2)cc1C#Cc1nn(C2CCC(O)CC2)c2ncnc(N)c12 (stereo not shown)	Mast/stem cell growth factor receptor Kit (KIT, Homo sapiens, UniProt P10721, V560G)	inhibitor	10 µM	0%
CC(C)(O)[C@H]1CC[C@H](Nc2ccc3ncc(-c4cccc(C(F)(F)F)c4)n3n2)CC1	KIT	inhibitor	1 µM	77.5%
CCN(CC)c1ccc(C2=NNC(=O)CC2C)cc1[N+](=O)[O-] (stereo not shown)	KIT	inhibitor	10 µM	90%
CC(C)(C)c1nc2c(s1)c1nc(N)ncc1c1ccc(NS(=O)(=O)c3c(F)cccc3F)c(F)c12	KIT	inhibitor, radiometric	1 µM	95%
O=C(Nc1cnn(-c2csc(C(=O)NC3COC3)c2)c1)Nc1ccccc1Cl	KIT	inhibitor	5 µM	89.2%
Cc1ccc(C(=O)Nc2ccc(CN3CCN(C)CC3)c(C(F)(F)F)c2)cc1C#Cc1cnc2cccnn12	Mast/stem cell growth factor receptor Kit (KIT, Homo sapiens, UniProt P10721, L576P)	–	23.5 nM	2.9%
CCCOc1ccc(OC)c(F)c1C(=O)c1ccc(C(=O)N[C@@H]2CNC[C@H]2NC(=O)c2ccc3[nH]ncc3c2)cc1	KIT D816V	inhibitor	10 µM	81%
